The source of these data is BindingDB's records for doi:10.1016/j.bmcl.2017.11.026 (Padmashri Vikhe Patil College of Arts, 2018).

One may read the IC50 as the concentration that gives 50% inhibition. Lower therefore signals greater potency.

Structures are written as SMILES. Bounds are passed on as bounds.

T1 sequence (P01375 whole entry): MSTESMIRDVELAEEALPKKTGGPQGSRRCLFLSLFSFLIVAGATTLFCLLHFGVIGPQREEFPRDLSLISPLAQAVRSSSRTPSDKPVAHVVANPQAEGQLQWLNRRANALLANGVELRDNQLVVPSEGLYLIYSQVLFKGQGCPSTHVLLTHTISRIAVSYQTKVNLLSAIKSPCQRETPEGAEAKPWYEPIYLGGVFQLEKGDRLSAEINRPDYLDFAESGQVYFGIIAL

In one test the target is T1, Tumor necrosis factor (Homo sapiens, UniProt P01375). The experiment in a line: Inhibition of LPS-induced TNF-alpha production in human PBMC preincubated for 30 mins followed by LPS addition measured after 5 hrs by ELISA. An outline of the steps:
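Donor blood diluted 1:1 in PBS; PBMCs isolated on histopaque, washed, resuspended in RPMI 1640 with 10% FBS and antibiotics, 1 x 10^6 cells/ml (viability ≥98%). Compounds at 0.03–100 μM in DMSO (final 0.5%) for 30 min at 37 °C, 5% CO2, then E. coli 0127:B8 LPS 1 µg/mL final for 5 h. Supernatant TNF-α by ELISA; % inhibition vs vehicle; IC50 mean of three independent experiments.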
A general note: An ELISA detects its analyte on a solid surface through an enzyme-linked reagent.
As for `O=S(=O)(NCC1CCCO1)c1cnc2ccc(-c3cncc(F)c3)nn12` (configuration not stated), the midpoint of inhibition, the IC50, lay at 4 µM. On to `COc1cccc(CNS(=O)(=O)c2cnc3ccc(Cl)nn23)c1`, for which the IC50 was above 30 µM. Still for that read-out and setting: for `O=S(=O)(NCC1CCCO1)c1cnc2ccc(-c3cccnc3)nn12` (configuration not stated) the value was 4 µM; for `COc1cccc(CNS(=O)(=O)c2cnc3ccc(-c4cnc(N)c(C(F)(F)F)c4)nn23)c1`, above 30 µM; for `O=S(=O)(NCC1CCCO1)c1cnc2ccc(Cl)nn12` (configuration not stated), 30 µM. `CS(=O)(=O)c1ccc(-c2ccc3ncc(S(=O)(=O)NCC4CCCO4)n3n2)cc1` (configuration not stated) returned an IC50 above 30 µM. The molecule `CCN1CCN(S(=O)(=O)c2cnc3ccc(-c4ccc(S(C)(=O)=O)cc4)nn23)CC1` registered an IC50 of 15 µM. Same read-out and setting: for `N#CC1(c2ccccc2)CCN(S(=O)(=O)c2cnc3ccc(-c4cncc(C(F)(F)F)c4)nn23)CC1` the value was 20 µM; for `COc1cccc(CNS(=O)(=O)c2cnc3ccc(-c4cncc(C(F)(F)F)c4)nn23)c1`, above 30 µM; for `O=S(=O)(c1cnc2ccc(-c3cccnc3)nn12)N1CCN(c2ccccn2)CC1`, 11 µM. In the case of `N#CC1(c2ccccc2)CCN(S(=O)(=O)c2cnc3ccc(Cl)nn23)CC1`, 25 µM corresponded to half-maximal inhibition (IC50).

Molecule `O=S(=O)(c1cnc2ccc(-c3cncc(C(F)(F)F)c3)nn12)N1CCN(c2ccccn2)CC1` showed an IC50 of 11 µM. On the same count and under the same terms, for `O=S(=O)(c1cnc2ccc(-c3cncc(F)c3)nn12)N1CCN(Cc2ccccc2)CC1` the value was above 30 µM; for `CCN1CCN(S(=O)(=O)c2cnc3ccc(Cl)nn23)CC1`, above 30 µM. On the same count and under the same terms, for `COc1cccc(CNS(=O)(=O)c2cnc3ccc(-c4ccc(OC)nc4)nn23)c1` the value was above 30 µM; for `COc1cccc(CNS(=O)(=O)c2cnc3ccc(-c4cccnc4)nn23)c1`, 0.3 µM. On the same count and under the same terms, for `CCN1CCN(S(=O)(=O)c2cnc3ccc(-c4cncc(F)c4)nn23)CC1` the value was above 30 µM. Molecule `N#CC1(c2ccccc2)CCN(S(=O)(=O)c2cnc3ccc(-c4cncc(F)c4)nn23)CC1` showed an IC50 above 30 µM. The same measure, in the same setting: for `CS(=O)(=O)c1ccc(-c2ccc3ncc(S(=O)(=O)N4CCC(C#N)(c5ccccc5)CC4)n3n2)cc1` the value was 8 µM.

Molecule `CS(=O)(=O)c1ccc(-c2ccc3ncc(S(=O)(=O)N4CCN(c5ccccn5)CC4)n3n2)cc1` yielded a concentration for half-maximal inhibition (IC50) of 12 µM.

`COc1cccc(CNS(=O)(=O)c2cnc3ccc(-c4cncc(F)c4)nn23)c1`: inhibition was half-maximal at 6 µM (IC50).

On to `CCN1CCN(S(=O)(=O)c2cnc3ccc(-c4cncc(C(F)(F)F)c4)nn23)CC1`, for which the IC50 came out at 9 µM. Still for that read-out and setting: for `O=S(=O)(c1cnc2ccc(Cl)nn12)N1CCN(c2ccccc2)CC1` the value was 30 µM. Same read-out and setting: for `CCN1CCN(S(=O)(=O)c2cnc3ccc(-c4cccnc4)nn23)CC1` the value was 15 µM; for `COc1cccc(CNS(=O)(=O)c2cnc3ccc(-c4ccc(S(C)(=O)=O)cc4)nn23)c1`, 28 µM. Still for that read-out and setting: for `O=S(=O)(c1cnc2ccc(Cl)nn12)N1CCN(Cc2ccccc2)CC1` the value was 30 µM. The molecule `CCN1CCN(S(=O)(=O)c2cnc3ccc(-c4ccc(OC)nc4)nn23)CC1` registered a concentration for half-maximal inhibition (IC50) of 20 µM.

Molecule `CS(=O)(=O)c1ccc(-c2ccc3ncc(S(=O)(=O)N4CCN(Cc5ccccc5)CC4)n3n2)cc1` gave a concentration for half-maximal inhibition (IC50) of 12 µM. Same read-out and setting: for `COc1ccc(-c2ccc3ncc(S(=O)(=O)NCC4CCCO4)n3n2)cc1` (configuration not stated) the value was 4 µM; for `Nc1ncc(-c2ccc3ncc(S(N)(=O)=O)n3n2)cc1C(F)(F)F`, 4 µM. Same read-out and setting: for `O=S(=O)(c1cnc2ccc(-c3cccnc3)nn12)N1CCN(Cc2ccccc2)CC1` the value was 18 µM; for `O=S(=O)(c1cnc2ccc(-c3cncc(F)c3)nn12)N1CCN(c2ccccn2)CC1`, 28 µM; for `N#CC1(c2ccccc2)CCN(S(=O)(=O)c2cnc3ccc(-c4cccnc4)nn23)CC1`, 7 µM. The same measure, in the same setting: for `COc1ccc(-c2ccc3ncc(S(=O)(=O)NCC4CCCO4)n3n2)cn1` (configuration not stated) the value was 6 µM.

`O=S(=O)(c1cnc2ccc(Cl)nn12)N1CCN(c2ccccn2)CC1` displayed an IC50 above 30 µM. Still for that read-out and setting: for `O=S(=O)(NCC1CCCO1)c1cnc2ccc(-c3cncc(C(F)(F)F)c3)nn12` (configuration not stated) the value was above 30 µM; for `COc1ccc(-c2ccc3ncc(S(=O)(=O)N4CCN(c5ccccn5)CC4)n3n2)cn1`, above 30 µM; for `NS(=O)(=O)c1cnc2ccc(Cl)nn12`, 28 µM. On the same count and under the same terms, for `Nc1ncc(-c2ccc3ncc(S(=O)(=O)N4CCN(c5ccccn5)CC4)n3n2)cc1C(F)(F)F` the value was 11 µM. Still for that read-out and setting: for `COc1ccc(-c2ccc3ncc(S(=O)(=O)N4CCC(C#N)(c5ccccc5)CC4)n3n2)cc1OC` the value was 0.5 µM; for `CCN1CCN(S(=O)(=O)c2cnc3ccc(-c4ccc(OC)cc4)nn23)CC1`, 20 µM.

The target in a further test is T1, Tumor necrosis factor. The experiment in a line: Inhibition of LPS-induced TNF-alpha production in human MNC suspension after 20 hrs by radioimmunoassay.
The molecule `COc1ccc([C@@H]2CNC(=O)C2)cc1OC1CCCC1` (racemic) [Adeo] had an IC50 of 0.2 µM.
